A word on the MIC: it is the lowest concentration found to suppress growth. Read a high MIC as weaker potency.

Values after ≈ are worked out from the molar mass of the structure shown.

One assay deals with Pseudomonas aeruginosa. As to the kind of experiment: Antimicrobial activity against Pseudomonas aeruginosa after 12 to 18 hrs by micro-well dilution method. It is filed as functional. The procedure, abridged: (§1)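 Clinical isolates were tested by broth micro-well dilution per NCCLS, in triplicate. Stocks were 10 mg/ml in DMSO, with a 1 mg/ml working solution in methanol. Two-fold serial dilutions ran across 10 wells. Cultures were grown to log phase in Luria Bertani or nutrient broth for 12-18 h at 37 °C and adjusted by OD600 to 10⁷ cfu per well. MIC is the lowest concentration preventing visible growth. Ampicillin and kanamycin served as reference drugs.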

The next assay concerns Staphylococcus aureus. As to the kind of experiment: Antimicrobial activity against Staphylococcus aureus after 12 to 18 hrs by micro-well dilution method. It is filed as functional. The procedure, abridged: as §1
Another assay relates to Salmonella typhimurium. As to the kind of experiment: Antimicrobial activity against Salmonella typhimurium after 12 to 18 hrs by micro-well dilution method. It is filed as functional, Salmonella enterica subsp. enterica serovar Typhimurium. To be noted: Salmonella enterica. An outline of the steps: as §1
A further assay deals with Bacillus subtilis. In words: Antimicrobial activity against Bacillus subtilis after 12 to 18 hrs by micro-well dilution method. It is filed as functional. The procedure, abridged:
as §1

The subject of assay [1] is Candida albicans. As to the kind of experiment: Antifungal activity against Candida albicans after 12 to 18 hrs by broth microdilution method. It is filed as functional. The procedure, abridged:
(§2)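 Clinical isolate from a medical college microbiology department, subcultured on Sabouraud dextrose agar at 37 °C for 48–72 h. Liquid culture was grown in yeast/peptone/D-glucose medium for 12–18 h at 37 °C, then diluted by OD600 to 10⁴ cfu/100 per well. Compounds were made as a 10 mg/ml DMSO stock and a 1 mg/ml methanol working solution. Twofold serial dilutions ran across 10 wells, in triplicate, per NCCLS micro-well dilution. MIC was the lowest concentration with no visible growth.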

Assay [2] concerns Aspergillus niger. As to the kind of experiment: Antifungal activity against Aspergillus niger after 12 to 18 hrs by broth microdilution method. The format is functional. The procedure, abridged: as §2
In general terms: Dilution methods test growth across graded concentrations, often in twofold steps.

The test system of assay [3] is Aspergillus niger. As to the kind of experiment: Antifungal activity against Aspergillus niger after 12 to 18 hrs by micro-well dilution method. It is filed as functional. The procedure, abridged: (§3)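 Broth micro-well dilution per NCCLS, in triplicate. Compounds were stocked at 10 mg/ml in DMSO and diluted to a 1 mg/ml working solution in methanol. Two-fold serial dilutions ran across 10 wells of medium. Clinical isolates were subcultured on Sabouraud dextrose agar at 37 °C for 48-72 h. Cultures were grown in yeast/peptone/D-glucose medium for 12-18 h at 37 °C and sized by OD600 to 10⁴ cfu per well. MIC is the lowest concentration with no visible growth. Amphotericin-B and nystatin served as reference drugs.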

Assay [4] concerns Candida albicans. In words: Antifungal activity against Candida albicans after 12 to 18 hrs by micro-well dilution method. It is filed as functional. An outline of the steps:
as §3

Consider `CC1(C)S[C@@H]2[C@H](NC(=O)[C@H](N)c3ccccc3)C(=O)N2[C@H]1C(=O)O` [AMPICILLIN], for which the MIC in the assay on Pseudomonas aeruginosa was 125 µg/mL (≈ 358 µM); with Staphylococcus aureus it was 500 µg/mL (≈ 1430 µM); with Salmonella typhimurium it was 125 µg/mL (≈ 358 µM); with Bacillus subtilis it was 250 µg/mL (≈ 715 µM).
For the compound `C[C@@H]1[C@H](O)[C@@H](C)/C=C/C=C/C=C/C=C/C=C/C=C/C=C/[C@H](O[C@@H]2O[C@H](C)[C@@H](O)[C@H](N)[C@@H]2O)C[C@@H]2O[C@](O)(C[C@@H](O)C[C@@H](O)[C@H](O)CC[C@@H](O)C[C@@H](O)CC(=O)O[C@H]1C)C[C@H](O)[C@H]2C(=O)O` [AMPHOTERICIN B], the MIC is 15.6 µg/mL (≈ 16.9 µM) against Candida albicans [1] and 500 µg/mL (≈ 541 µM) in the assay on Aspergillus niger [2].
As to `O=C(CC(c1cccc([N+](=O)[O-])c1)S(=O)(=O)c1ccccc1)c1ccc(Cl)cc1` (stereo not drawn), the MIC was 62.5 µg/mL (≈ 145 µM) in the assay with Aspergillus niger [3]; 1.95 µg/mL (≈ 4.54 µM) with Candida albicans [4]; 62.5 µg/mL (≈ 145 µM) against Pseudomonas aeruginosa; 125 µg/mL (≈ 291 µM) against Staphylococcus aureus; 62.5 µg/mL (≈ 145 µM) against Salmonella typhimurium; 62.5 µg/mL (≈ 145 µM) in the assay with Bacillus subtilis.
With `COc1ccc(C(CC(=O)c2ccc(Br)cc2)S(=O)(=O)c2ccccc2)cc1OC` (stereo not drawn), the MIC against Aspergillus niger [3] amounted to 15.6 µg/mL (≈ 31.9 µM); against Candida albicans [4] it was 15.6 µg/mL (≈ 31.9 µM); with Pseudomonas aeruginosa, 62.5 µg/mL (≈ 128 µM); in the assay with Staphylococcus aureus, 62.5 µg/mL (≈ 128 µM); against Salmonella typhimurium, 1.95 µg/mL (≈ 3.98 µM); in the assay on Bacillus subtilis, 62.5 µg/mL (≈ 128 µM).
For the compound `O=C(CC(c1ccc(Cl)cc1)S(=O)(=O)c1ccccc1)CC(c1ccc(Cl)cc1)S(=O)(=O)c1ccccc1` (stereo not drawn), the MIC with Aspergillus niger [3] was 125 µg/mL (≈ 213 µM); with Candida albicans [4] it was 1.95 µg/mL (≈ 3.32 µM); with Pseudomonas aeruginosa, 250 µg/mL (≈ 425 µM); in the assay on Staphylococcus aureus it was 250 µg/mL (≈ 425 µM); with Salmonella typhimurium, 15.6 µg/mL (≈ 26.6 µM); against Bacillus subtilis, 31.2 µg/mL (≈ 53.2 µM).
In the case of `NC[C@H]1O[C@H](O[C@H]2[C@H](O)[C@@H](O[C@H]3O[C@H](CO)[C@@H](O)[C@H](N)[C@H]3O)[C@H](N)C[C@@H]2N)[C@H](O)[C@@H](O)[C@@H]1O` [KANAMYCIN], the MIC came to 250 µg/mL (≈ 516 µM) against Pseudomonas aeruginosa, 500 µg/mL (≈ 1030 µM) in the assay on Staphylococcus aureus, 15.6 µg/mL (≈ 32.2 µM) against Salmonella typhimurium and 7.81 µg/mL (≈ 16.1 µM) in the assay with Bacillus subtilis.
Regarding `O=C(CC(c1ccc(Cl)cc1)S(=O)(=O)c1ccccc1)c1ccccc1` (stereo not drawn), the MIC came to 125 µg/mL (≈ 325 µM) in the assay on Aspergillus niger [3]; 1.95 µg/mL (≈ 5.07 µM) against Candida albicans [4]; 62.5 µg/mL (≈ 162 µM) in the assay with Pseudomonas aeruginosa; 125 µg/mL (≈ 325 µM) in the assay on Staphylococcus aureus; 125 µg/mL (≈ 325 µM) against Salmonella typhimurium; 62.5 µg/mL (≈ 162 µM) with Bacillus subtilis.
On to NYSTATIN, for which the MIC against Candida albicans [1] and with Aspergillus niger [2] was 7.81 µg/mL in each case.
For `O=C(CC(c1ccc(Cl)cc1)S(=O)(=O)c1ccccc1)c1ccc(Cl)cc1` (stereo not drawn), the MIC in the assay on Aspergillus niger [3] was found to be 15.6 µg/mL (≈ 37.2 µM); in the assay on Candida albicans [4] it was 31.2 µg/mL (≈ 74.5 µM); in the assay on Pseudomonas aeruginosa it was 125 µg/mL (≈ 298 µM); against Staphylococcus aureus, 250 µg/mL (≈ 596 µM); against Salmonella typhimurium it was 125 µg/mL (≈ 298 µM); against Bacillus subtilis, 15.6 µg/mL (≈ 37.2 µM).
As to `Cc1ccc(C(CC(=O)CC(c2ccc(C)cc2)S(=O)(=O)c2ccccc2)S(=O)(=O)c2ccccc2)cc1` (stereo not drawn), the MIC turned out to be 31.2 µg/mL (≈ 57.2 µM) against Aspergillus niger [3]; 1.95 µg/mL (≈ 3.57 µM) against Candida albicans [4]; 62.5 µg/mL (≈ 114 µM) against Pseudomonas aeruginosa; 62.5 µg/mL (≈ 114 µM) in the assay on Staphylococcus aureus; 31.2 µg/mL (≈ 57.2 µM) against Salmonella typhimurium; 62.5 µg/mL (≈ 114 µM) in the assay with Bacillus subtilis.
For the compound `COc1ccc(C(CC(=O)CC(c2ccc(OC)cc2)S(=O)(=O)c2ccccc2)S(=O)(=O)c2ccccc2)cc1` (stereo not drawn), the MIC with Aspergillus niger [3] was 125 µg/mL (≈ 216 µM); with Candida albicans [4], 125 µg/mL (≈ 216 µM); against Pseudomonas aeruginosa, 125 µg/mL (≈ 216 µM); in the assay on Staphylococcus aureus, 250 µg/mL (≈ 432 µM); against Salmonella typhimurium, 62.5 µg/mL (≈ 108 µM); against Bacillus subtilis, 31.2 µg/mL (≈ 54 µM).
Regarding `O=C(CC(c1ccccc1)S(=O)(=O)c1ccccc1)c1ccc(Br)cc1` (stereo not drawn), the MIC against Aspergillus niger [3] came to 62.5 µg/mL (≈ 146 µM); with Candida albicans [4], 125 µg/mL (≈ 291 µM); with Pseudomonas aeruginosa it was 62.5 µg/mL (≈ 146 µM); in the assay on Staphylococcus aureus it was 125 µg/mL (≈ 291 µM); in the assay on Salmonella typhimurium it was 250 µg/mL (≈ 582 µM); with Bacillus subtilis, 62.5 µg/mL (≈ 146 µM).
With `O=C(CC(c1ccccc1)S(=O)(=O)c1ccccc1)c1ccccc1` (stereo not drawn), the MIC against Aspergillus niger [3] is 7.81 µg/mL (≈ 22.3 µM); in the assay on Candida albicans [4], 3.9 µg/mL (≈ 11.1 µM); in the assay on Pseudomonas aeruginosa, 125 µg/mL (≈ 357 µM); in the assay with Staphylococcus aureus, 62.5 µg/mL (≈ 178 µM); with Salmonella typhimurium it was 1.95 µg/mL (≈ 5.56 µM); against Bacillus subtilis, 31.2 µg/mL (≈ 89.2 µM).
With `O=C(CC(c1ccccc1)S(=O)(=O)c1ccccc1)CC(c1ccccc1)S(=O)(=O)c1ccccc1` (stereo not drawn), the MIC against Aspergillus niger [3] was found to be 125 µg/mL (≈ 241 µM); against Candida albicans [4], 250 µg/mL (≈ 482 µM); against Pseudomonas aeruginosa it was 62.5 µg/mL (≈ 121 µM); in the assay on Staphylococcus aureus it was 62.5 µg/mL (≈ 121 µM); against Salmonella typhimurium it was 250 µg/mL (≈ 482 µM); against Bacillus subtilis it was 125 µg/mL (≈ 241 µM).
On to `COc1cc(C(CC(=O)c2ccc(Br)cc2)S(=O)(=O)c2ccccc2)cc(OC)c1OC` (stereo not drawn), for which the MIC against Aspergillus niger [3] was determined as 7.81 µg/mL (≈ 15 µM); against Candida albicans [4] it was 3.9 µg/mL (≈ 7.51 µM); against Pseudomonas aeruginosa it was 125 µg/mL (≈ 241 µM); in the assay with Staphylococcus aureus, 125 µg/mL (≈ 241 µM); with Salmonella typhimurium it was 1.95 µg/mL (≈ 3.75 µM); against Bacillus subtilis, 31.2 µg/mL (≈ 60.2 µM).

These data come from ChEMBL document CHEMBL2311466, “Synthesis and antibacterial and antifungal evaluation of some chalcone based sulfones and bisulfones” (2013).
